The subject of data set [1] is Mus musculus. In words: Anticonvulsant activity in Kunming mouse assessed as protection against maximal electroshock-induced seizures at 300 mg/kg, ip after 4 hrs. Type of data set: functional, organism-based. Details: dose 300 mg/kg. In outline:
(§1)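 Maximal electroshock test in mice, five per group, dosed i.p. with suspension in 1:19 DMSO/saline plus 0.5% methylcellulose; seizures evoked at 0.5 h or 4 h after dosing. Protection defined as abolition of hind leg tonic maximal extension; scored as number protected/number tested.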

Data set [2] deals with Mus musculus. In words: Anticonvulsant activity against thiosemicarbazide-induced seizures in Kunming mouse assessed as clonic seizures of at 50 mg/kg, ip after 2.5 hrs. Type of data set: functional. The following applies: route intraperitoneal.
In data set [3] the test system is Mus musculus. As to the kind of experiment: Anticonvulsant activity in ip dosed Kunming mouse assessed as protection against maximal electroshock-induced seizures. Type of data set: functional. The method, boiled down:
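Phase II quantification: mice (ten per dose) dosed i.p. with compound suspended in 1:19 DMSO/saline, 0.5% methylcellulose; MES given 30 min later, protection being abolition of hind leg tonic extension. ED50, dose protecting 50% of animals, reported with 95% confidence limits.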

The test system of data set [4] is Mus musculus. As to the kind of experiment: Toxicity in Kunming mouse assessed as 3-mercaptopropionic acid-induced lethality at 50 mg/kg, ip after 0.5 hrs. Type of data set: organism-based. The following applies: in vivo. On the set-up: dose 50 mg/kg, route intraperitoneal. The method, boiled down:
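Compound given i.p. at 50 mg/kg as a suspension in 1:19 (vol/vol) DMSO/saline (0.9% NaCl) with 0.5% methylcellulose. At 30 min, 3-mercaptopropionic acid at 60 mg/kg in saline was injected sc. Convulsion latency and duration, and the latency and percentage of lethality, were recorded over the following 1 h.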

The test system of data set [5] is Mus musculus. As to the kind of experiment: Anticonvulsant activity in Kunming mouse assessed as protection against maximal electroshock-induced seizures at 30 mg/kg, ip after 4 hrs. In kind it is functional, organism-based. Details: dose 30 mg/kg. The method, boiled down: as §1
Data set [6] has as its system Mus musculus. As to the kind of experiment: Toxicity in Kunming mouse assessed as subcutaneous pentylenetetrazole-induced lethality at 50 mg/kg, ip after 0.5 hrs. Type of data set: organism-based. The following applies: in vivo, sc. On the set-up: dose 50 mg/kg. The method, boiled down:
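Test article at 50 mg/kg i.p. in 1:19 (vol/vol) DMSO/saline with 0.5% methylcellulose. After 30 min, pentylenetetrazole at 85 mg/kg in saline was given sc. Animals were caged individually and watched for 30 min, with clonic and tonic seizures and deaths counted.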

The subject of data set [7] is Mus musculus. In words: Anticonvulsant activity against subcutaneous pentylenetetrazole-induced seizures in Kunming mouse assessed as tonic seizures of at 50 mg/kg, ip after 0.5 hrs. In kind it is functional. The method, boiled down:
(§2)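 Test agent given i.p. (suspension in 1:19 DMSO/saline, 0.5% methylcellulose); 30 min later PTZ 85 mg/kg in saline given sc. Animals kept in individual cages, watched 30 min; clonic seizures, tonic seizures and deaths counted, expressed as percent.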

Data set [8] relates to Mus musculus. In words: Anticonvulsant activity against isoniazid-induced seizures in Kunming mouse assessed as clonic seizures of at 50 mg/kg, ip after 0.5 hrs. In kind it is functional. The following applies: route intraperitoneal. The method, boiled down: (§3)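 Compounds suspended in 1:19 DMSO/saline containing 0.5% methylcellulose and given i.p.; after 30 min mice received isoniazid 250 mg/kg i.p., a dose convulsing 100% of animals. Each mouse housed singly and observed 1 h; percent of animals with clonic and tonic seizures, and lethality, recorded.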

In data set [9] the test system is Mus musculus. As to the kind of experiment: Anticonvulsant activity against 3-mercaptopropionic acid-induced seizures in Kunming mouse assessed as tonic seizures of at 50 mg/kg, ip after 0.5 hrs. In kind it is functional. The following applies: route intraperitoneal. The method, boiled down:
(§4)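 Mice given test agent i.p. as suspension in 1:19 DMSO/saline with 0.5% methylcellulose; 30 min later 60 mg/kg 3-mercaptopropionic acid in saline injected sc. Latency and duration of convulsions, latency and percentage lethality recorded over 1 h after convulsant; clonic and tonic seizure incidence reported as percent of animals.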

For data set [10], the system named is Mus musculus. As to the kind of experiment: Anticonvulsant activity against isoniazid-induced seizures in Kunming mouse assessed as tonic seizures of at 50 mg/kg, ip after 0.5 hrs. In kind it is functional. The following applies: route intraperitoneal. The method, boiled down:
as §3

The test system of data set [11] is Mus musculus. In words: Toxicity in Kunming mouse assessed as thiosemicarbazide-induced lethality at 50 mg/kg, ip after 2.5 hrs. In kind it is organism-based. Details: dose 50 mg/kg, route intraperitoneal. The following applies: in vivo.
In data set [12] the test system is Mus musculus. As to the kind of experiment: Anticonvulsant activity against 3-mercaptopropionic acid-induced seizures in Kunming mouse assessed as clonic seizures of at 50 mg/kg, ip after 0.5 hrs. In kind it is functional. The following applies: route intraperitoneal. The method, boiled down:
as §4

For data set [13], the system named is Mus musculus. In words: Anticonvulsant activity against subcutaneous pentylenetetrazole-induced seizures in Kunming mouse assessed as clonic seizures of at 50 mg/kg, ip after 0.5 hrs. In kind it is functional. The method, boiled down:
as §2

Data set [14] has as its system Mus musculus. As to the kind of experiment: Toxicity in Kunming mouse assessed as isoniazid-induced lethality at 50 mg/kg, ip after 0.5 hrs. Details: dose 50 mg/kg, route intraperitoneal. The following applies: in vivo. Type of data set: organism-based. In outline:
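Mice were dosed i.p. at 50 mg/kg with a suspension in 1:19 (vol/vol) DMSO/saline containing 0.5% methylcellulose. Isoniazid (250 mg/kg, i.p.) was given 30 min later. Mice were then housed singly and observed for 1 h, scoring clonic seizures, tonic seizures and deaths.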

For data set [15], the system named is Mus musculus. In words: Protective index, ratio of TD50 for neurotoxicity to ED50 for anticonvulsant activity in ip dosed Kunming mouse. In kind it is functional.
Data set [16] is described as follows: Neurotoxicity in ip dosed Kunming mouse by rotarod test. The following applies: in vivo. Type of data set: toxicity, organism-based.
Data set [17] relates to Mus musculus. In words: Anticonvulsant activity against thiosemicarbazide-induced seizures in Kunming mouse assessed as tonic seizures of at 50 mg/kg, ip after 2.5 hrs. Type of data set: functional. The following applies: route intraperitoneal.
Data set [18] concerns Mus musculus. As to the kind of experiment: Anticonvulsant activity in Kunming mouse assessed as protection against maximal electroshock-induced seizures at 100 mg/kg, ip after 4 hrs. In kind it is functional, organism-based. On the set-up: dose 100 mg/kg. The method, boiled down:
as §1

Data set [19] relates to Mus musculus. As to the kind of experiment: Anticonvulsant activity in Kunming mouse assessed as protection against maximal electroshock-induced seizures at 100 mg/kg, ip after 30 mins. Type of data set: functional, organism-based. On the set-up: dose 100 mg/kg. The method, boiled down: as §1
In data set [20] the test system is Mus musculus. As to the kind of experiment: Anticonvulsant activity in Kunming mouse assessed as protection against maximal electroshock-induced seizures at 30 mg/kg, ip after 30 mins. Type of data set: functional, organism-based. On the set-up: dose 30 mg/kg. In outline: as §1

Calls of active or inactive are those of the source.

Consider `O=C(/C=C/c1ccc(Cl)cc1Cl)NCCO`, for which the result in the data set on Mus musculus [1] was inactive.

Take `O=C(Cc1ccccc1)NCCO`: the outcome with Mus musculus [1] was inactive.

Regarding `O=C(/C=C/c1ccccc1)NCCO` [IDROCILAMIDE], the Activity amounted to 100% with Mus musculus [2]; 10% in the data set with Mus musculus [4]; 10% in the data set on Mus musculus [6]; 20% with Mus musculus [7]; 100% with Mus musculus [8]; 10% with Mus musculus [9]. In addition, the Activity stood at 70% with Mus musculus [10]; 30% in the data set on Mus musculus [11]; 100% with Mus musculus [12]; 100% with Mus musculus [13]; 20% in the data set on Mus musculus [14]; 40% in the data set with Mus musculus [17]. The ED50 in the data set with Mus musculus [3] stood at 17.7 mg/kg. In the data set on Mus musculus [5], the result was inactive. In the data set on Mus musculus [15], the “Ratio TD50/ED50” value is listed as 8.8. In data set [16], this compound had a TD50 of 155 mg/kg.

Regarding `O=C(/C=C/c1ccc(Br)cc1)NCCO`, the ED50 in the data set with Mus musculus [3] is 76 mg/kg. Further, the result in the data set with Mus musculus [18] was inactive. The “Ratio TD50/ED50” value in the data set on Mus musculus [15] is 1.3. In data set [16], this compound registered a TD50 of 98.3 mg/kg.

Consider `O=C(NCCO)c1ccccc1`, for which the outcome with Mus musculus [1] was inactive.

`O=C(CCc1ccccc1)NCCO`: the result in the data set with Mus musculus [1] was inactive.

Turning to `O=C(/C=C/c1cccc(Cl)c1)NCCO`, the ED50 in the data set with Mus musculus [3] was 25 mg/kg. Further, the outcome with Mus musculus [5] was inactive. Also, in the data set on Mus musculus [14], the Activity came to 20%. Also, the “Ratio TD50/ED50” value with Mus musculus [15] is 5.1. The compound also gave a TD50 in data set [16] of 127 mg/kg.

Regarding `NC(=O)N1c2ccccc2C=Cc2ccccc21` [CARBAMAZEPINE], the Activity with Mus musculus [2] was 100%; in the data set with Mus musculus [6], 10%; in the data set on Mus musculus [7] it was 0%; with Mus musculus [8], 50%; in the data set with Mus musculus [9], 0%; in the data set on Mus musculus [10] it was 0%. Moreover, the Activity in the data set with Mus musculus [11] turned out to be 20%; with Mus musculus [12], 100%; in the data set on Mus musculus [13], 100%; in the data set with Mus musculus [14], 0%; with Mus musculus [17], 0%. Moreover, in the data set with Mus musculus [3], the ED50 is 8.8 mg/kg.

Regarding `O=C(/C=C/c1ccc(Cl)cc1)NCCO`, the ED50 in the data set with Mus musculus [3] came out at 73.4 mg/kg. In the data set with Mus musculus [18], the result was inactive. For the same compound, the “Ratio TD50/ED50” value in the data set with Mus musculus [15] stood at 1.3. Besides, the TD50 in [16] was 98.4 mg/kg.

`COc1ccc(/C=C/C(=O)NCCO)cc1`: the result in the data set with Mus musculus [18] was inactive.

For the compound `O=C(/C=C/c1ccccc1F)NCCO`, the ED50 in the data set on Mus musculus [3] was 35.3 mg/kg. Further, the outcome in the data set on Mus musculus [5] was inactive. In addition, the “Ratio TD50/ED50” value with Mus musculus [15] is recorded as 6.2. Moreover, in [16], the TD50 turned out to be 219 mg/kg.

As for `O=C(/C=C/c1ccc2c(c1)OCO2)NCCO`, the ED50 in the data set on Mus musculus [3] was found to be 32.4 mg/kg. For the same compound, the outcome in the data set with Mus musculus [5] was inactive. Further, in the data set on Mus musculus [15], the “Ratio TD50/ED50” value is on record as 3.3. This compound also returned a TD50 in data set [16] of 105 mg/kg.

Take `O=C(/C=C/c1ccccc1Br)NCCO`: in the data set with Mus musculus [3], the ED50 stood at 68.2 mg/kg. Besides, the outcome in the data set with Mus musculus [18] was inactive. Moreover, the “Ratio TD50/ED50” value in the data set on Mus musculus [15] is reported as 3.3. This compound registered a TD50 in [16] of 228 mg/kg.

As to `CN(C)c1ccc(/C=C/C(=O)NCCO)cc1`, the ED50 with Mus musculus [3] was 66.1 mg/kg. For the same compound, in the data set on Mus musculus [18], the outcome was inactive. Moreover, the “Ratio TD50/ED50” value with Mus musculus [15] is reported as 4.6. In data set [16], this compound gave a TD50 of 304 mg/kg.

In the case of `Cc1ccc(/C=C/C(=O)NCCO)cc1`, the result with Mus musculus [18] was inactive.

`O=C(/C=C/c1ccc(F)cc1)NCCO`: the ED50 in the data set on Mus musculus [3] is 45.6 mg/kg. In addition, the outcome in the data set on Mus musculus [18] was inactive. Also, in the data set with Mus musculus [15], the “Ratio TD50/ED50” value is 2.2. In addition, in [16], the TD50 came to 98.3 mg/kg. Moreover, in the data set on Mus musculus [19], the result was Active.

As for `O=C(/C=C/c1ccccc1Cl)NCCO`, the ED50 in the data set on Mus musculus [3] worked out at 59 mg/kg. For the same compound, the outcome in the data set on Mus musculus [18] was inactive. Also, in the data set with Mus musculus [15], the “Ratio TD50/ED50” value is given as 2.6. In addition, the TD50 in data set [16] was determined as 152 mg/kg. In addition, the outcome in the data set on Mus musculus [19] was Active.

Regarding `O=C(/C=C/c1cccc(F)c1)NCCO`, the Activity in the data set on Mus musculus [2] was found to be 100%; in the data set on Mus musculus [4], 50%; in the data set with Mus musculus [6], 20%; in the data set with Mus musculus [7], 40%; with Mus musculus [9], 30%; with Mus musculus [11], 40%. Moreover, the Activity in the data set with Mus musculus [12] is listed as 100%; in the data set with Mus musculus [13], 100%; in the data set with Mus musculus [17] it was 50%. Also, in the data set with Mus musculus [3], the ED50 amounted to 17 mg/kg. For the same compound, the result in the data set on Mus musculus [5] was inactive. In addition, in the data set with Mus musculus [20], the result was Active. For the same compound, in the data set on Mus musculus [15], the “Ratio TD50/ED50” value was 12.4. This compound gave a TD50 in data set [16] of 211 mg/kg.

For the origin of these results see ChEMBL document CHEMBL1153568, “Synthesis and anticonvulsant activity of N-(2-hydroxyethyl) cinnamamide derivatives” (Eur J Med Chem, 2009).
